Measured values from article PMC5901721 (Cancer research, 2018).
One block for each compound: values may come before it.

Columns and labels:
SCC12 cells [1] = details: cited from earlier work
MRCKα [2] = assay: MRCKα pS1003 western blot in HEK293 cells expressing FLAG-MRCKα; type: cell-based, human; details: 2 hours
In short: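 HEK293 cells were transfected with 10 μg pEF-FLAG-MRCKα using a lipid reagent. After 48 h, they were treated 2 h with DMSO, 3 μM or 1 μM test compound. Cells were washed in PBS and lysed in 1% SDS, 50 mM Tris-HCl pH 7.4. Lysates were shredded and analysed by SDS-PAGE and western blot for MRCKα pS1003.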

[3] = test system: MLC2 phosphorylation in SCC12 cells; details: cited from earlier work
PKCγ = assay: Kinase selectivity profiling, 115 kinase panel; type: biochemical; details: 1 µM compound; apparent Km for ATP
DMPK [4] = molecular target: T1, DMPK (Homo sapiens, UniProt Q09013); assay: Kinase selectivity profiling, 115 kinase panel; type: binding; details: 1 µM compound
T1 sequence (Q09013 1-629): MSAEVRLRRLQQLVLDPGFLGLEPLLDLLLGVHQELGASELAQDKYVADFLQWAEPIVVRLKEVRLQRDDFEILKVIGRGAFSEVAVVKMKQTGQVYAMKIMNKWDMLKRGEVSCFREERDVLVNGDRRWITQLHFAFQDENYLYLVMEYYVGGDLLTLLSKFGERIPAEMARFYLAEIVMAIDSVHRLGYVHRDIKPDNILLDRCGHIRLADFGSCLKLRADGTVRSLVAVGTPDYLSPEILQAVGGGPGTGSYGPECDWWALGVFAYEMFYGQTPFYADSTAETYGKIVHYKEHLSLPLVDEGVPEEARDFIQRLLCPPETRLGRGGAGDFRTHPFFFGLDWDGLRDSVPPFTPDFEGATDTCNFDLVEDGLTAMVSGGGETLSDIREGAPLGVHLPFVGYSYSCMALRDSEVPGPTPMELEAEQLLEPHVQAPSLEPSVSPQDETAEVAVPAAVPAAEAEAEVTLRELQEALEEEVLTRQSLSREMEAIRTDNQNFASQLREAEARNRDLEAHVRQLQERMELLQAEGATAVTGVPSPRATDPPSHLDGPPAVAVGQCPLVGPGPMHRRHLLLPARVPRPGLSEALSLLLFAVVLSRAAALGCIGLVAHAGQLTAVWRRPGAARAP

DMPK [5] = molecular target: T1, DMPK; assay: Competitive LanthaScreen Eu TR-FRET kinase binding assay; details: read-out: Kd DMPK; displacement of fluorescent tracer; Cheng-Prusoff equation
MRCKβ [6] = type: cell-based, human; details: MDA MB 231 cells, inducible kinase domains, 60 minutes
In short: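 MDA MB 231 cells with doxycycline-inducible MRCKβ, ROCK1 or ROCK2 kinase domains were plated at 1.1×10⁵/well. After 24 h, 1 µg/ml doxycycline was given for 18 h, then test compound for 60 min. Lysis was in 50 mM Tris-HCl pH 7.4, 0.5% SDS with phosphatase inhibitors. pMLC2 was measured by quantitative western blot; mean ± SEM of 3-4 independent replicates.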

MRCKβ [7] = assay: Out-sourced dose-response kinase assays; type: biochemical; details: Cheng-Prusoff equation
MRCKβ [8] = assay: In-house kinase assay Ki compared with out-sourced values; type: biochemical
757 cancer cell lines = assay: Cancer cell line screen; type: cell-based, human; details: 72 hours, up to 10 µM, p<0.05
In short: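 757 human cancer cell lines spanning 45 cancer types were seeded in 1536-well plates and exposed to a 7-point, half-log dilution series of test compound with a top concentration of 10 μM.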

MRCKα [9] = assay: In vitro MRCKα autophosphorylation and MLC2 phosphorylation assay; type: biochemical; details: dephosphorylated immunoprecipitated FLAG-MRCKα
In short: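 FLAG-MRCKα (wild type, K106M or S1003A) was expressed in HEK293 for 2 days and immunoprecipitated on beads. They were incubated with lysate of IPTG-induced bacteria expressing MLC2, with western blot read-out.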

[10] = test system: MLC2 phosphorylation in SCC12 cells; assay: MLC2 phosphorylation in SCC12 cells; type: cell-based, human
In short: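 SCC12 cells were plated at 5×10⁵ per well of a 6-well plate. After 24 h, they were treated 2 h with DMSO or a dose range of test compound. Cells were washed in PBS, lysed in 1% SDS, 50 mM Tris-HCl pH 7.4, shredded, and analysed by SDS-PAGE western blotting for MLC2 phosphorylation.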

CDK2/Cyclin A = assay: Kinase selectivity profiling, 115 kinase panel; type: biochemical; details: 1 µM compound
MRCKα pS1003 [11] = assay: MRCKα pS1003 staining of mouse skin after topical treatment; type: in vivo; details: FVB mouse, topical 4 X 25 µg over 2 days
In short: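 FVB mice (5 per group) received topical 25 μg test compound in 50 μL 80% (v/v) DMSO, or 50 μL vehicle. Four applications were given over 2 days. Mice were culled 2 h after the final treatment, and skin was taken for MRCKα pS1003 staining.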

CDK9/Cyclin T1 = assay: Kinase selectivity profiling, 115 kinase panel; type: biochemical; details: 1 µM compound
skin papillomas = assay: DMBA/TPA two-stage chemical carcinogenesis model of SCC; type: in vivo, mouse; details: topical 25 μg 5 times per week for 14 weeks
In short: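 40 FVB mice received topical DMBA 25 μg in acetone on day 1. From day 5 they received TPA 4.7 μg in acetone three times weekly. From day 5, groups of 20 also got test compound 25 μg in 50 μL 80% DMSO or vehicle, 5 times/week for 14 weeks. Tumour size and number were recorded weekly, blinded. Culling was at 12 mm papilloma diameter. Data are mean ± SD, 20 mice.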

SCC12 cells [12] = assay: Operetta high content morphology analysis; type: cell-based, human; details: 2 hours
In short: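 SCC12 cells were seeded at 1.5×10⁴ per 96-well and grown 24 h, then treated 2 h with DMSO or a dose range of test compound. Fixation was 4% PFA for 15 min, permeabilisation 0.5% Triton X-100 for 15 min, blocking 1% BSA for 30 min. Staining used phalloidin, DAPI and a whole-cell stain, followed by automated high-content imaging and morphology analysis.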

ROCK1 = assay: Kinase selectivity profiling, 115 kinase panel; type: biochemical; details: 1 µM compound; apparent Km for ATP
SCC12 cells [13] = assay: SCC12 cell viability; type: cell-based, human; details: 24 hour treatment
TSSK1 (STK22D) = assay: Kinase selectivity profiling, 115 kinase panel; type: biochemical; details: 1 µM compound
PKCα = assay: Kinase selectivity profiling, 115 kinase panel; type: biochemical; details: 1 µM compound
[14] = Skin and blood concentrations after topical application to FVB mice; type: in vivo; details: FVB mouse
In short: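 FVB mice received topical test compound in 80% (v/v) DMSO under several regimens: once at 10 μg or 25 μg; 4 × 25 μg over 2 days; or 8 × 25 μg (4 days on, 2 off, 4 on), with vehicle controls. Mice were culled 2, 4, 8 or 24 h after the final dose. Skin and blood concentrations were measured by a contract laboratory; mean ± SD from 3 mice per condition.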

[15] = Skin and blood concentrations at DMBA/TPA experimental endpoint; type: in vivo, mouse; details: DMBA/TPA mice, topical 25 μg 5 times per week
In short: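 DMBA/TPA-initiated and promoted FVB mice were dosed topically with test compound 25 μg in 50 μL 80% (v/v) DMSO, 5 times per week. Skin and blood compound concentrations were measured by a contract laboratory at study end.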

SCC12 cells [16] = assay: Phalloidin F-actin immunofluorescence; type: cell-based, human; details: SCC12, 1 µM
In short: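 SCC12 cells on glass coverslips were grown overnight, then given medium with 1 μM test compound or DMSO. Cells were fixed in 4% paraformaldehyde/PBS for 15 min and permeabilised with 0.5% Triton X-100 for 5 min. F-actin was stained with Alexa 488 phalloidin, mounted with DAPI and imaged by confocal microscopy.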

CDK9/Cyclin K = assay: Kinase selectivity profiling, 115 kinase panel; type: biochemical; details: 1 µM compound
SCC12 cells [17] = assay: SCC12 organotypic invasion assay; type: cell-based, human; details: SCC12, 0.4 μM, relative to DMSO vehicle
ROCK2 = assay: Kinase selectivity profiling, 115 kinase panel; type: biochemical; details: 1 µM compound; apparent Km for ATP
SCC12 cells [18] = assay: Random migration; type: cell-based, human; details: SCC12, 0.4 μM, 6 hours
In short: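 SCC12 cells were plated at 2×10⁴ per well of an image-lock 96-well plate. After 24 h, medium was changed to DMSO or 0.4 μM test compound. Individual cells were tracked over 6 h to give accumulated distance, Euclidean distance, velocity and directionality. Data are mean ± SEM of 120 cells; two-tailed unpaired t-tests.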

MRCKα pS1003 [19] = assay: MRCKα pS1003 immunohistochemistry in DMBA/TPA treated skin and papillomas; type: in vivo, mouse; details: DMBA/TPA mice, topical 25 μg 5 times per week
In short: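 Skin sections from DMBA/TPA mice dosed topically with 25 μg test compound in 80% DMSO or vehicle were stained for MRCKα pS1003. Normal skin and papilloma areas were selected, cells auto-detected and cytoplasmic intensity measured. Histoscore = %low×100 + %medium×200 + %high×300. Data are mean ± SD from 19 mice per group; two-tailed unpaired t-tests.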

[20] = topical 25 µg twice per day for 2 days

SMILES: O=C(Nc1cn[nH]c1-c1ccccn1)c1nn(C2CCNCC2)cc1Cl [BDP5290]
- SCC12 organotypic invasion (SCC12 cells [1]): inhibited SCC12 organotypic invasion
- pS1003 immunoreactivity (MRCKα [2]; 3 µM): blocked
- MLC phosphorylation [3]: reduced MLC phosphorylation

- inhibition of PKCγ (PKCγ): > 75%
- inhibition of DMPK (DMPK [4]): > 75%
- Kd (DMPK [5]): 0.8 nM
- minimum fold-selectivity for MRCKβ against all kinases tested (calculated Ki) (MRCKβ [7]): 43 times
- affinity (MRCKβ Ki determined in-house) higher than the DMPK Kd (MRCKβ [8]): 33 fold
SMILES: c1csc(-c2c[nH]c3nccc(N4CCC[C@@]5(CCCCN5)C4)c23)n1 [BDP8900]
- selectivity of pMLC2 inhibition for MRCKβ relative to ROCK1 or ROCK2 (MRCKβ [6]): > 562 times
- number of cancer types significantly resistant relative to all cancer cell lines (757 cancer cell lines): 6
- number of cancer types significantly sensitive relative to all cancer cell lines (757 cancer cell lines): 10

- EC50 ([10]; read-out: EC50 inhibition of MLC2 phosphorylation, SCC12 cells, 2 hours): 64 nM
- inhibition of CDK2/Cyclin A (CDK2/Cyclin A): > 75%
- inhibition of DMPK (DMPK [4]): > 75%
- inhibition of CDK9/Cyclin T1 (CDK9/Cyclin T1): > 75%
- Kd (DMPK [5]): 0.98 nM
- inhibition of ROCK1 (ROCK1): > 75%
- minimum fold-selectivity for MRCKβ against all kinases tested (calculated Ki) (MRCKβ [7]): 27 times
- inhibition of TSSK1 (STK22D) (TSSK1 (STK22D)): > 75%
- inhibition of PKCα (PKCα): > 75%
- higher concentration in skin, repeated 25 μg doses relative to single 10 μg dose ([14]; topical): 2.8 fold
- mean concentration in blood [14, 20]: 40 nM
- mean concentration in skin [14, 20]: 26000 nM
- level in blood after 24 hours ([14]; topical, single 25 μg or 8 X 25 μg): undetectable
- concentration in skin 24 hours after final dosing ([14]; topical, single 25 μg or 8 X 25 μg (either regimen)): over 16 μM
- compound in blood at experimental endpoint [15]: undetectable
- mean concentration in skin at experimental endpoint [15]: > 1000 nM
- inhibition of CDK9/Cyclin K (CDK9/Cyclin K): > 75%
- inhibition of ROCK2 (ROCK2): > 75%
- affinity (MRCKβ Ki determined in-house) higher than the DMPK Kd (MRCKβ [8]): 42 fold
SMILES: c1cc(-c2c[nH]c3nccc(N4CCC[C@@]5(CCCCN5)C4)c23)ncn1 [BDP9066]
- MRCKα S1003 autophosphorylation in vitro (MRCKα [9]): blocked
- recombinant MLC2 phosphorylation by MRCKα in vitro (MRCKα [9]): blocked
- increase in cellular potency relative to BDP5290 ([10]; SCC12 cells pMLC2): 5 fold
- epidermal MRCKα pS1003 positive staining (MRCKα pS1003 [11]): significantly reduced
- selectivity of pMLC2 inhibition for MRCKβ relative to ROCK1 or ROCK2 (MRCKβ [6]): > 100 times
- average papilloma volume per mouse vs DMSO (skin papillomas): significantly reduced
- total papilloma numbers per mouse vs DMSO (skin papillomas): not different
- total tumor volume per mouse vs DMSO (skin papillomas): significantly reduced
- proportion of irregularly shaped cells (SCC12 cells [12]; SCC12, 0.5 μM): increased
- proportion of regularly shaped cells (SCC12 cells [12]; SCC12, 0.5 μM): reduced proportions
- 2D cell area (SCC12 cells [12]; SCC12, dose range): increased
- cell roundness (SCC12 cells [12]; SCC12, dose range): decreased
- proportion of elongated cells (SCC12 cells [12]; SCC12, varying concentrations): did not vary
- pS1003 immunoreactivity (MRCKα [2]; 1 µM): blocked
- SCC12 cell viability (SCC12 cells [13]; all concentrations up to 0.5 µM): unaffected
- decrease in viability (SCC12 cells [13]; SCC12 cells, 1 μM): 25%
- bundling of filamentous actin at cortical and cytoplasmic regions (SCC12 cells [16]): reduced
- decrease in the percentage of invading cells (SCC12 cells [17]): 50%
- directionality of cell motility (SCC12 cells [18]): No differences
- reduction of accumulated distance travelled (SCC12 cells [18]): 21%
- reduction of mean Euclidean distance travelled (SCC12 cells [18]): 18%
- reduction of mean cell velocity (SCC12 cells [18]): 21%
- MRCKα pS1003 histoscores in papillomas (MRCKα pS1003 [19]): reduced
- MRCKα pS1003 histoscores in the treated skin area (MRCKα pS1003 [19]): reduced
- MRCKα pS1003 immunohistochemistry staining (MRCKα pS1003 [19]): significant decreases
- number of cancer types significantly resistant relative to all cancer cell lines (757 cancer cell lines): 4
- number of cancer types significantly sensitive relative to all cancer cell lines (757 cancer cell lines): 8
